Tests used:
Type in all cases: functional
U-251 = assay: Growth inhibition of human U251 cells at 10 uM after 48 hrs by sulforhodamine B assay; settings: U-251, 48 h, values are per cent of control
Malme-3M = assay: Growth inhibition of human MALME-3M cells at 10 uM after 48 hrs by sulforhodamine B assay; settings: values are per cent of control
[1] = Growth inhibition of human UACC257 cells at 10 uM after 48 hrs by sulforhodamine B assay; settings: UACC-257, 48 h, values are per cent of control
[2] = Growth inhibition of human OVCAR3 cells at 10 uM after 48 hrs by sulforhodamine B assay; settings: OVCAR-3, 48 h, values are per cent of control
[3] = Growth inhibition of human NCI-ADR-RES cells at 10 uM after 48 hrs by sulforhodamine B assay; settings: values are per cent of control
[4] = Growth inhibition of human SKOV3 cells at 10 uM after 48 hrs by sulforhodamine B assay; settings: SK-OV-3, 48 h, values are per cent of control
[5] = Growth inhibition of human TK10 cells at 10 uM after 48 hrs by sulforhodamine B assay; settings: TK-10, 48 h, values are per cent of control
[6] = Growth inhibition of human PC3 cells at 10 uM after 48 hrs by sulforhodamine B assay; settings: PC-3, 48 h, values are per cent of control
T47D = assay: Growth inhibition of human T47D cells at 10 uM after 48 hrs by sulforhodamine B assay; settings: values are per cent of control
MDA-MB-468 [7] = assay: Growth inhibition of human MDA-MB-468 cells at 10 uM after 48 hrs by sulforhodamine B assay; settings: MDA-MB-468, 48 h, values are per cent of control
CCRF-CEM [8] = assay: Growth inhibition of human CCRF-CEM cells after 48 hrs by sulforhodamine B assay
In short: (§1)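 Five-dose testing against a 60-line human tumor cell panel. GI50 is the drug concentration giving a 50% reduction in net protein increase relative to untreated control cells.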

[9] = Growth inhibition of human HL-60(TB) cells after 48 hrs by sulforhodamine B assay; settings: HL-60, 48 h
In short: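 Five-dose study across the 60-cell human tumour panel. GI50 is the drug concentration giving a 50% reduction in net protein increase relative to control cells.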

[10] = Growth inhibition of human MOLT4 cells after 48 hrs by sulforhodamine B assay; settings: MOLT-4, 48 h
In short: (§2)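 Five-dose concentration series run across a panel of 60 human tumour cell lines. GI50 is taken as the drug concentration giving a 50% reduction in net protein increase relative to untreated control cells.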

[11] = Growth inhibition of human RPMI8226 cells after 48 hrs by sulforhodamine B assay; settings: RPMI-8226, 48 h; in short: as §2
NCI-H23 = assay: Growth inhibition of human NCI-H23 cells after 48 hrs by sulforhodamine B assay; settings: NCI-H23, 48 h; in short: as §2
NCI-H522 [12] = assay: Growth inhibition of human NCI-H522 cells after 48 hrs by sulforhodamine B assay; settings: NCI-H522, 48 h; in short: as §2
[13] = Growth inhibition of human COLO205 cells after 48 hrs by sulforhodamine B assay; settings: COLO 205, 48 h; in short: as §1
[14] = Growth inhibition of human HCT15 cells after 48 hrs by sulforhodamine B assay; settings: HCT-15, 48 h; in short: as §1
KM12 = assay: Growth inhibition of human KM12 cells after 48 hrs by sulforhodamine B assay; settings: KM12, 48 h; in short: as §1
[15] = Growth inhibition of human SF268 cells after 48 hrs by sulforhodamine B assay; settings: SF-268, 48 h; in short: as §2
[16] = Growth inhibition of human SF539 cells after 48 hrs by sulforhodamine B assay; settings: SF-539, 48 h; in short: as §2
[17] = Growth inhibition of human SNB19 cells after 48 hrs by sulforhodamine B assay; settings: SNB-19, 48 h; in short: as §2
M14 = assay: Growth inhibition of human M14 cells after 48 hrs by sulforhodamine B assay; settings: M14, 48 h; in short: as §1
MDA-MB-435 = assay: Growth inhibition of human MDA-MB-435 cells after 48 hrs by sulforhodamine B assay; settings: MDA-MB-435, 48 h; in short: as §1
SK-MEL-28 = assay: Growth inhibition of human SK-MEL-28 cells after 48 hrs by sulforhodamine B assay; settings: SK-MEL-28, 48 h; in short: as §2
[18] = Growth inhibition of human UACC62 cells after 48 hrs by sulforhodamine B assay; settings: UACC-62, 48 h
In short: (§3)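 Five-dose testing across the 60-line human tumour cell panel. GI50 is the drug concentration that gives a 50% reduction in net protein increase relative to control cells.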

[19] = Growth inhibition of human OVCAR4 cells after 48 hrs by sulforhodamine B assay; settings: OVCAR-4, 48 h; in short: as §2
[20] = Growth inhibition of human SKOV3 cells after 48 hrs by sulforhodamine B assay; settings: SK-OV-3, 48 h; in short: as §2
CCRF-CEM [21] = assay: Growth inhibition of human CCRF-CEM cells at 10 uM after 48 hrs by sulforhodamine B assay; settings: values are per cent of control
[22] = Growth inhibition of human HL-60(TB) cells at 10 uM after 48 hrs by sulforhodamine B assay; settings: HL-60, 48 h, values are per cent of control
[23] = Growth inhibition of human MOLT4 cells at 10 uM after 48 hrs by sulforhodamine B assay; settings: MOLT-4, 48 h, values are per cent of control
[24] = Growth inhibition of human RPMI8226 cells at 10 uM after 48 hrs by sulforhodamine B assay; settings: RPMI-8226, 48 h, values are per cent of control
NCI-H522 [25] = assay: Growth inhibition of human NCI-H522 cells at 10 uM after 48 hrs by sulforhodamine B assay; settings: NCI-H522, 48 h, values are per cent of control
[26] = Growth inhibition of human HCC2998 cells at 10 uM after 48 hrs by sulforhodamine B assay; settings: HCC 2998, 48 h, values are per cent of control
[27] = Growth inhibition of human SF268 cells at 10 uM after 48 hrs by sulforhodamine B assay; settings: SF-268, 48 h, values are per cent of control
[28] = Growth inhibition of human UO31 cells after 48 hrs by sulforhodamine B assay; settings: UO-31, 48 h; in short: as §3
[29] = Growth inhibition of human PC3 cells after 48 hrs by sulforhodamine B assay; settings: PC-3, 48 h; in short: as §2
MDA-MB-231 = assay: Growth inhibition of human MDA-MB-231 cells after 48 hrs by sulforhodamine B assay; settings: MDA-MB-231, 48 h; in short: as §1
[30] = Growth inhibition of human Hs 578T cells after 48 hrs by sulforhodamine B assay; in short: as §1
MDA-MB-468 [31] = assay: Growth inhibition of human MDA-MB-468 cells after 48 hrs by sulforhodamine B assay; settings: MDA-MB-468, 48 h; in short: as §1
MCF7 = assay: Growth inhibition of human MCF7 cells at 10 uM after 48 hrs by sulforhodamine B assay; settings: MCF7, 48 h, values are per cent of control
[32] = Growth inhibition of human HOP92 cells at 10 uM after 48 hrs by sulforhodamine B assay; settings: HOP-92, 48 h, values are per cent of control

COc1ccc(/C=C(\C#N)c2ccc3c(c2)OCO3)c(OC)c1
growth, % of control at 10 µM (U-251): 29.2%
growth, % of control at 10 µM (Malme-3M): 49.3%
growth, % of control at 10 µM [1]: 44.7%
growth, % of control at 10 µM [2]: 15.3%
growth, % of control at 10 µM [3]: 20.3%
growth, % of control at 10 µM [4]: 33.2%
growth, % of control at 10 µM [5]: 49.7%
growth, % of control at 10 µM [6]: 47%
growth, % of control at 10 µM (T47D): 43.5%
growth, % of control at 10 µM (MDA-MB-468 [7]): 8.3%
GI50 (CCRF-CEM [8]): 1560 nM
GI50 [9]: 1490 nM
GI50 [10]: 2810 nM
GI50 [11]: 3230 nM
GI50 (NCI-H23): 6330 nM
GI50 (NCI-H522 [12]): 2580 nM
GI50 [13]: 1590 nM
GI50 [14]: 870 nM
GI50 (KM12): 2250 nM
GI50 [15]: 9360 nM
GI50 [16]: 1610 nM
GI50 [17]: 6950 nM
GI50 (M14): 1320 nM
GI50 (MDA-MB-435): 300 nM
GI50 (SK-MEL-28): 4470 nM
GI50 [18]: 2320 nM
GI50 [19]: 1650 nM
GI50 [20]: 2750 nM
growth, % of control at 10 µM (CCRF-CEM [21]): 27%
growth, % of control at 10 µM [22]: 7.1%
growth, % of control at 10 µM [23]: 22.7%
growth, % of control at 10 µM [24]: 58.1%
growth, % of control at 10 µM (NCI-H522 [25]): 43.3%
growth, % of control at 10 µM [26]: 60.5%
growth, % of control at 10 µM [27]: 53.1%
GI50 [28]: 6660 nM
GI50 [29]: 3030 nM
GI50 (MDA-MB-231): 3360 nM
GI50 [30]: 3620 nM
GI50 (MDA-MB-468 [31]): 690 nM

COc1ccc(/C=C(\C#N)c2ccc3c(c2)OCO3)cn1
growth, % of control at 10 µM (U-251): 84.5%
growth, % of control at 10 µM (Malme-3M): 90.6%
growth, % of control at 10 µM [1]: 89.4%
growth, % of control at 10 µM [2]: 100%
growth, % of control at 10 µM [3]: 86%
growth, % of control at 10 µM [4]: 83.1%
growth, % of control at 10 µM [5]: 80.4%
growth, % of control at 10 µM [6]: 77.9%
growth, % of control at 10 µM (MCF7): 83.5%
growth, % of control at 10 µM (T47D): 81%
growth, % of control at 10 µM (MDA-MB-468 [7]): 60.8%
growth, % of control at 10 µM (CCRF-CEM [21]): 87.7%
growth, % of control at 10 µM [22]: 70.8%
growth, % of control at 10 µM [23]: 71.5%
growth, % of control at 10 µM [24]: 73.2%
growth, % of control at 10 µM [32]: 64.9%
growth, % of control at 10 µM (NCI-H522 [25]): 79.8%
growth, % of control at 10 µM [26]: 93.2%
growth, % of control at 10 µM [27]: 91%

COc1ccc(/C=C(\C#N)c2ccc3c(c2)OCO3)cc1
growth, % of control at 10 µM (U-251): 16.5%
growth, % of control at 10 µM (Malme-3M): 24.3%
growth, % of control at 10 µM [1]: 23%
growth, % of control at 10 µM [2]: 4.9%
growth, % of control at 10 µM [3]: 11.6%
growth, % of control at 10 µM [4]: 28.8%
growth, % of control at 10 µM [5]: 32.2%
growth, % of control at 10 µM [6]: 21.2%
growth, % of control at 10 µM (MCF7): 20.7%
growth, % of control at 10 µM (T47D): 35.8%
growth, % of control at 10 µM (MDA-MB-468 [7]): 1.2%
GI50 (CCRF-CEM [8]): 250 nM
GI50 [9]: 240 nM
GI50 [10]: 450 nM
GI50 [11]: 490 nM
GI50 (NCI-H23): 860 nM
GI50 (NCI-H522 [12]): 40 nM
GI50 [13]: 140 nM
GI50 [14]: 70 nM
GI50 (KM12): 70 nM
GI50 [15]: 730 nM
GI50 [16]: 250 nM
GI50 [17]: 750 nM
GI50 (M14): 120 nM
GI50 (MDA-MB-435): 30 nM
GI50 (SK-MEL-28): 450 nM
GI50 [18]: 590 nM
GI50 [20]: 400 nM
growth, % of control at 10 µM (CCRF-CEM [21]): 21.6%
growth, % of control at 10 µM [22]: 0.1%
growth, % of control at 10 µM [23]: 19.5%
growth, % of control at 10 µM [24]: 18.9%
growth, % of control at 10 µM [32]: 40.4%
growth, % of control at 10 µM (NCI-H522 [25]): -2.4%
growth, % of control at 10 µM [26]: 49.4%
growth, % of control at 10 µM [27]: 38.5%
GI50 [28]: 580 nM
GI50 [29]: 320 nM
GI50 (MDA-MB-231): 2110 nM
GI50 [30]: 460 nM
GI50 (MDA-MB-468 [31]): 280 nM

Source: ChEMBL document CHEMBL3792365, “Dioxol and dihydrodioxin analogs of 2- and 3-phenylacetonitriles as potent anti-cancer agents with nanomolar activity against a variety of human cancer cells” (2016)
